A value given as a limit tells only on which side of the number the result lay.

Data set [1] deals with HCT-116. Put plainly: Cytotoxicity against human HCT116 cells assessed as reduction of [3H]thymidine incorporation after 72 hrs by scintillation counting. The class given is functional, cell-based. In short, it runs like this:
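HCT-116 cells were seeded 24 h before compound and treated with serial dilutions in triplicate for 72 h at 37 °C. [³H]thymidine (1 µCi per well) was added for the last 6 h, and incorporation was read by scintillation counting. IC50 came from nonlinear sigmoidal regression (top 100%, bottom 0%, variable slope). Values are means of at least three independent determinations, with SEM from the individual IC50s.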
A general note: Dividing cells build labelled thymidine or BrdU into new DNA.

Data set [2] has as its target Phosphodiesterase 4 (Homo sapiens, UniProt P27815+Q08499+Q07343+Q08493). Kind of data set: Inhibition of human PDE4 expressed in U937 cells using [3H]cAMP as substrate after 30 mins. The settings on record: u-937. Summed up: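 PDE4 was purified from U937 human monocytic cells by gel filtration. Reactions ran in 50 mM Tris–HCl pH 7.5 with 5 mM MgCl₂, 1 µM cAMP and 10 nM [³H]-cAMP for 30 min at 30 °C. They were stopped by boiling, treated with snake venom (1 mg/ml) and separated on ion-exchange resin. Substrate consumption stayed below 15%. IC50 values are means of at least three determinations, with SEM.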

The test system of data set [3] is PBMC. Kind of data set: Inhibition of LPS-induced TNFalpha production in human PBMC preincubated 1 hr prior to LPS stimulation measured after 18 to 20 hrs by ELISA. The class given is functional, cell-based. Summed up:
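PBMC were isolated by Ficoll-Hypaque density centrifugation and plated at 2 × 10⁵ cells in triplicate. Compounds in DMSO (0.25% final) were added 1 h before stimulation with LPS from S. abortus equi at 1 ng/ml. After 18–20 h at 37 °C in 5% CO₂, supernatant TNF-α was measured by ELISA. IC50 values are means of at least three determinations.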
For orientation: ELISA stands for enzyme-linked immunosorbent assay.

Data set [4] in a line: Inhibition of tubulin polymerization at 5 uM after 60 mins by spectrophotometry.
The nature of data set [5]: Inhibition of tubulin polymerization at 10 uM after 60 mins by spectrophotometry.
The subject of data set [6] is Plasma. Kind of data set: Stability in human plasma assessed as formation of (E/Z)-3-(3-Ethoxy-4-methoxyphenyl)-3-(3-hydroxy-4- methoxyphenyl)acrylonitrile […] by LC-MS/MS analysis. It counts as ADME, cell-free. The settings on record: 20 min.

Consider `CCOc1cc(C(=CC#N)c2ccc(OC)c(-n3cccc3)c2)ccc1OC`, for which the IC50 (usually the concentration at which inhibition is half-maximal) came to 49 nM in data set [1], 70 nM in data set [2] and 67 nM in data set [3].

Turning to `COc1cc(OC)cc(C(=CC#N)c2ccc(OC)c(N)c2)c1`, the 50% inhibitory concentration (IC50) is 1.4 nM in data set [1], 9800 nM in data set [2] and 11 nM in data set [3]. The inhibition (as a rule, the change of the read-out against control, counted positive when it falls) in data set [4] came out at 76%.

On to `COc1ccc(C(=CC#N)c2ccc(OC)c(OC)c2)cc1`, for which the IC50 in data set [1] was 24 nM; in data set [2], 190 nM; in data set [3] it was 350 nM.

Regarding `C=C(c1cc(OC)cc(OC)c1)c1ccc(OC)c(O)c1`, the IC50 was 21 nM in data set [1], more than 10000 nM in data set [2] and 3000 nM in data set [3].

For `CCOc1cc(C(=CC#N)c2ccc(OC)c(C)c2)ccc1OC`, the IC50 came out at 87 nM in data set [1], 82 nM in data set [2] and 100 nM in data set [3].

Regarding `COc1cc(OC)cc(C(=CC(C)=O)c2ccc(OC)c(OC)c2)c1`, the results for the IC50 in data set [1], in data set [2] and in data set [3] were more than 10000 nM, 140 nM and 750 nM, respectively.

Take `CC=C(c1cc(OC)cc(OC)c1)c1ccc(OC)c(O)c1`: the half-inhibitory concentration (IC50) in data set [1] is 30 nM; in data set [2], more than 10000 nM; in data set [3], 150 nM.

Take `COc1ccc(C(=CC#N)c2cc(OC)c(OC)c(OC)c2)cc1N`: the figures for the half-maximal inhibitory concentration (IC50) in data set [1], in data set [2] and in data set [3] were 1.8 nM, more than 10000 nM and 200 nM, respectively.

Consider `CC=C(c1cc(OC)cc(OC)c1)c1ccc(OC)c(OC)c1`, for which the IC50 in data set [1] turned out to be 480 nM; in data set [2], 1500 nM; in data set [3] it was 2600 nM.

Take `C#CC=C(c1cc(OC)cc(OC)c1)c1ccc(OC)c(OC)c1`: the IC50 in data set [1] is more than 10000 nM; in data set [2], 3500 nM; in data set [3], 7200 nM.

In the case of `COc1ccc(C(=CC#N)c2ccc(OC)c(OC)c2)cc1OC`, the IC50 amounted to 140 nM in data set [1], 310 nM in data set [2] and 600 nM in data set [3].

For the compound `COC=C(c1cc(OC)cc(OC)c1)c1ccc(OC)c(OC)c1`, the figures for the IC50 in data set [1], in data set [2] and in data set [3] were more than 10000 nM, 3600 nM and 6300 nM, respectively.

As to `COc1cc(OC)cc(/C(=C\C#N)c2ccc(OC)c(OC)c2)c1`, the half-inhibitory concentration (IC50) in data set [1] came out at 11 nM; in data set [2], 150 nM; in data set [3], 93 nM.

For the compound `CCOc1cc(C(=CC#N)c2ccc(S(C)(=O)=O)cc2)ccc1OC`, the IC50 in data set [1] was more than 10000 nM; in data set [2], 200 nM; in data set [3] it was 130 nM.

On to `COc1cccc(C(=CC#N)c2cc(OC)cc(OC)c2)c1`, for which the results for the IC50 in data set [1], in data set [2] and in data set [3] were 15 nM, 3400 nM and 290 nM, respectively. The figures for the inhibition in data set [4] and in data set [5] were 67% and 88%, respectively.

As for `CCOc1cc(C(=CC#N)c2ccc(OC)c(OC(=O)[C@@H](N)C(C)C)c2)ccc1OC.Cl`, the IC50 in data set [1] worked out at 22 nM; in data set [2] it was 120 nM; in data set [3] it was 67 nM. For the same compound, the Stability result in data set [6] is reported as “Unstable”.

On to `C=C(c1ccc(OC)c(O)c1)c1ccc(OC)c(OCC)c1`, for which the concentration for half-maximal inhibition (IC50) in data set [1] was found to be 36 nM; in data set [2] it was 380 nM; in data set [3], 29 nM.

As for `C=C(c1ccc(OC)c(N)c1)c1ccc(OC)c(OCC)c1`, the values for the IC50 in data set [1], in data set [2] and in data set [3] were 38 nM, 680 nM and 380 nM, respectively.

For `C=C(c1cc(OC)cc(OC)c1)c1ccc(OC)c(N)c1`, the IC50 in data set [1] was 13 nM; in data set [2], more than 10000 nM; in data set [3] it was 330 nM.

`COc1ccc(/C=C\c2cc(OC)c(OC)c(OC)c2)cc1O` [COMBRETASTATIN A4]: the 50% inhibitory concentration (IC50) in data set [1] is 0.74 nM; in data set [2] it was more than 10000 nM; in data set [3] it was 11 nM. In addition, the inhibition in data set [4] was determined as 88%.

Turning to `CCOc1cc(C(=CC#N)c2ccc(OC)c(OCC)c2)ccc1OC`, the IC50 was 440 nM in data set [1], 70 nM in data set [2] and 48 nM in data set [3].

Take `CCOc1cc(C(=CC#N)c2cccc(OC)c2)ccc1OC`: the IC50 in data set [1] was found to be 450 nM; in data set [2], 110 nM; in data set [3] it was 230 nM.

As to `CCC=C(c1cc(OC)cc(OC)c1)c1ccc(OC)c(OC)c1`, the figures for the IC50 in data set [1], in data set [2] and in data set [3] were more than 10000 nM, 2000 nM and more than 10000 nM, respectively.

With `CCOc1cc(C(=CC#N)c2ccc(OC)c(OC(=O)[C@H](C)N)c2)ccc1OC.Cl`, the figures for the IC50 in data set [1], in data set [2] and in data set [3] were 17 nM, 69 nM and 57 nM, respectively. For the same compound, in data set [6], the Stability result is on record as “Unstable”.

For `COc1cc(OC)cc(C(=CCCN(C)C)c2ccc(OC)c(OC)c2)c1`, the IC50 in data set [1], in data set [2] and in data set [3] was more than 10000 nM in each case.

In the case of `C=C(c1cc(OC)cc(OC)c1)c1ccc(OC)c(OC)c1`, the results for the IC50 in data set [1], in data set [2] and in data set [3] were more than 10000 nM, 2200 nM and 4800 nM, respectively.

With `CCOc1cc(C(=CC#N)c2ccc(N(C)C)cc2)ccc1OC`, the values for the IC50 in data set [1], in data set [2] and in data set [3] were 31 nM, 52 nM and 130 nM, respectively.

Turning to `COC(=O)C=C(c1cc(OC)cc(OC)c1)c1ccc(OC)c(OC)c1`, the IC50 was more than 10000 nM in data set [1], 1300 nM in data set [2] and 5400 nM in data set [3].

Regarding `COc1cc(OC)cc(C(=CC(=O)O)c2ccc(OC)c(OC)c2)c1`, the IC50 in data set [1], in data set [2] and in data set [3] was more than 10000 nM each time.

For `COc1cc(OC)cc(C(=CC#N)c2ccc(OC)c(NC(C)=O)c2)c1`, the IC50 was 92 nM in data set [1], more than 10000 nM in data set [2] and 66 nM in data set [3]. In addition, the inhibition in data set [4] was 46%; in data set [5], 74%.

In the case of `COc1ccc(C(=CC#N)c2cc(OC)cc(OC)c2)cc1`, the values for the half-inhibitory concentration (IC50) in data set [1], in data set [2] and in data set [3] were 1.2 nM, 3800 nM and 440 nM, respectively.

On to `CCOc1cc(C(=C(F)F)c2ccc(OC)c(O)c2)ccc1OC`, for which the concentration for half-maximal inhibition (IC50) in data set [1] was 74 nM; in data set [2] it was 360 nM; in data set [3], 54 nM.

For the compound `COc1cc(OC)cc(/C(=C/C#N)c2ccc(OC)c(OC)c2)c1`, the IC50 stood at 110 nM in data set [1], 730 nM in data set [2] and 650 nM in data set [3].

As for `COc1cc(OC)cc(C(=CC(N)=O)c2ccc(OC)c(OC)c2)c1`, the IC50 in data set [1] is more than 10000 nM; in data set [2], 6700 nM; in data set [3] it was 5500 nM.

As to `COc1cc(OC)cc(C(=CC#N)c2ccccc2)c1`, the results for the half-maximal inhibitory concentration (IC50) in data set [1], in data set [2] and in data set [3] were 970 nM, 1900 nM and 2400 nM, respectively.

On to `COc1cc(OC)cc(C(=CC#N)c2ccc(OC)c(O)c2)c1`, for which the concentration for half-maximal inhibition (IC50) in data set [1] stood at 2.5 nM; in data set [2] it was 2400 nM; in data set [3] it was 1.2 nM. In data set [4], this compound displayed an inhibition of 77%.

As for `CCOc1cc(C(=CC#N)c2ccc(NC)cc2)ccc1OC`, the results for the IC50 in data set [1], in data set [2] and in data set [3] were 55 nM, 41 nM and 140 nM, respectively.

For `COc1cccc(C(=CC#N)c2ccc(OC)c(OC)c2)c1`, the results for the concentration for half-maximal inhibition (IC50) in data set [1], in data set [2] and in data set [3] were 310 nM, 160 nM and 660 nM, respectively.

`CC=C(c1ccc(OC)c(N)c1)c1ccc(OC)c(OCC)c1`: the IC50 in data set [1] came to 110 nM; in data set [2] it was 590 nM; in data set [3], 2800 nM.

With `COc1cc(OC)cc(C(=CC#N)c2ccc(OC)c(OC)c2)c1`, the IC50 turned out to be 18 nM in data set [1], 350 nM in data set [2] and 270 nM in data set [3]. Also, the inhibition in data set [4] was 65%; in data set [5], 84%.

Take `CCOc1cc(C(=CC#N)c2ccc(OC)c(OC(=O)N(C)C)c2)ccc1OC`: the concentration for half-maximal inhibition (IC50) in data set [1] is more than 10000 nM; in data set [2], 120 nM; in data set [3], 240 nM.

In the case of `COc1cc(C(=CC#N)c2cc(OC)c(OC)c(OC)c2)cc(OC)c1OC`, the half-maximal inhibitory concentration (IC50) in data set [1] is more than 10000 nM; in data set [2], 2400 nM; in data set [3] it was 870 nM.

In the case of `COc1ccc(C(=CC#N)c2cc(OC)c(OC)c(OC)c2)cc1OC`, the IC50 came out at 41 nM in data set [1], 1800 nM in data set [2] and 540 nM in data set [3].

Consider `CCOc1cc(C(=CC#N)c2ccc(OC)c(F)c2)ccc1OC`, for which the 50% inhibitory concentration (IC50) in data set [1] turned out to be 130 nM; in data set [2] it was 70 nM; in data set [3], 31 nM.

With `COc1cc(OC)cc(C(=Cc2ccccc2)c2ccc(OC)c(O)c2)c1`, the half-inhibitory concentration (IC50) in data set [1], in data set [2] and in data set [3] was more than 10000 nM in each case.

Take `CCOc1cc(C(=CC#N)c2ccc(OC)c(O)c2)ccc1OC`: the IC50 in data set [1] worked out at 15 nM; in data set [2] it was 91 nM; in data set [3], 44 nM.

As for `CCOc1cc(C(=CC#N)c2ccc(OC)c(OC)c2)ccc1OC`, the results for the IC50 in data set [1], in data set [2] and in data set [3] were 200 nM, 83 nM and 180 nM, respectively.

Values taken from ChEMBL document CHEMBL1914453, “1,1-Diarylalkenes as anticancer agents: dual inhibitors of tubulin polymerization and phosphodiesterase 4” (Bioorg Med Chem, 2011).
